What was measured:
normal colonocyte = assay: MTT cytotoxicity on normal colonic epithelial cells; type: cell-based, rat; conditions: concentration at 100% cell viability (safe dose), 72 h, mean ± SEM
Outline: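 Normal colonic epithelial cells were isolated by the Follmann & Birkner method, with modifications. Cytotoxicity of test compounds on these colonocytes was measured by MTT assay to define safe concentrations. Data are mean ± SEM of three measurements. Differences were tested by one-way ANOVA with Tukey's test, with significance at p < 0.05.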

HCT-116 cells = assay: MTT anticancer assay on colorectal cancer cell line HCT-116; type: cell-based, human; conditions: for SI (selectivity index): HCT-116 cells over normal colonocytes; for IC50: Homo sapiens, HCT-116, 72 h, read-out: IC50 HCT-116, MTT, 72 h, mean ± SEM
Outline: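 MTT viability assay on human colorectal carcinoma HCT-116 cells exposed to test compounds. Data are mean ± SEM of three measurements. Differences between treatments were tested by one-way ANOVA with Tukey's test, with significance at p < 0.05.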

HCT-116 cell line = conditions: read-out: IC50 cytotoxicity HCT-116 cell line; cited from earlier work

SMILES | EC100 normal colonocyte (normal colonocyte) | SI (selectivity index) (HCT-116 cells) | IC50 (HCT-116 cells) | fold lower anticancer activity than compound 20 (HCT-116 cells; HCT-116 IC50, compared to 20) | IC50 (HCT-116 cell line)
O=c1c(Cc2ccccc2)nc2ccccc2n1Cc1cn(-c2ccc(O)cc2)nn1 [Compound 16] | 0.556 ± 0.031 µM | 5.000 | 0.222 µM | – | –
CC(=O)NS(=O)(=O)c1ccc(-n2cc(Cn3c(=O)c(Cc4ccccc4)nc4ccccc43)nn2)cc1 [Compound 19] | 0.150 ± 0.015 µM | 1.211 | 0.331 ± 0.004 µM | 4.6 fold | –
CNC(=O)c1cc(Oc2ccc(NC(=O)Nc3ccc(Cl)c(C(F)(F)F)c3)cc2)ccn1 [sorafenib] | – | – | – | – | 9.4 µM
O=C(O)CNC(=O)c1ccc(-n2cc(Cn3c(=O)c(Cc4ccccc4)nc4ccccc43)nn2)cc1 [Compound 17] | 0.169 ± 0.036 µM | 3.263 | 0.114 ± 0.001 µM | – | –
CC(=O)c1ccc(-n2cc(Cn3c(=O)c(Cc4ccccc4)nc4ccccc43)nn2)cc1 [Compound 18] | 0.212 ± 0.010 µM | 10.633 | 0.218 µM | – | –
O=c1c(Cc2ccccc2)nc2ccccc2n1Cc1cn(-c2ccc(I)cc2)nn1 [Compound 15] | 0.103 ± 0.008 µM | 3.244 | 0.135 ± 0.009 µM | – | –
COc1cccc2c1C(=O)c1c(O)c3c(c(O)c1C2=O)C[C@@](O)(C(=O)CO)C[C@@H]3O[C@H]1C[C@H](N)[C@H](O)[C@H](C)O1 [DOX, doxorubicin, reference compound] | 0.074 ± 0.008 µM | 0.357 | 0.761 ± 0.05 µM | – | 9.63 µM

From paper PMC11170630 (ACS Omega, 2024)
